{
  "source": "ChEMBL document CHEMBL3045665",
  "about": "“Synthesis and in vitro antiproliferative activity of novel (4-chloro- and 4-acyloxy-2-butynyl)thioquinolines” (2011)",
  "format_in_all_cases": "functional",
  "key": {"B16": {"system": "B16", "assay": "Antiproliferative activity against Mus musculus (mouse) B16 cells after 72 hr", "details": "B16, 72 h, read-out: ID50 (the source's name)", "outline": "(§1)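 Cells in opti-MEM with 2 mM glutamine, streptomycin, penicillin and 5% FCS at 37°C and 5% CO2. Plated at 10^4 cells/well 24 h before treatment, then exposed 72 h to 0.1–100 µg/ml (1 mg/ml stock in 10% DMSO, diluted in medium). Cells fixed with cold 50% TCA, stained with 0.4% SRB, dye extracted in 10 mM Tris, OD 540 nm. ID50 versus untreated control. Triplicates, 3–5 experiments.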"}, "P388": {"system": "P388", "assay": "Antiproliferative activity against Mus musculus (mouse) P388 cells after 72 hr", "details": "P388, 72 h, read-out: ID50 (the source's name)", "outline": "(§2)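 Leukemia cells were grown in suspension in opti-MEM with 2 mM glutamine, antibiotics and 5% FCS (37°C, 5% CO2) and seeded at 10^4 cells/well 24 h beforehand. They were exposed 72 h to 0.1–100 µg/ml (1 mg/ml stock in 10% DMSO). MTT was added for the final 3–4 h, followed by SDS/DMF lysis for 24 h and OD at 570 nm. ID50 is relative to untreated control; triplicates, 3–5 experiments.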"}, "[1]": {"assay": "Antiproliferative activity against Homo sapiens (human) SW707 cells after 72 hr", "details": "SW707, 72 h, read-out: ID50 (the source's name)", "outline": "as §1"}, "T47D": {"system": "T47D", "assay": "Antiproliferative activity against Homo sapiens (human) T47D cells after 72 hr", "details": "read-out: ID50 (the source's name)", "outline": "as §1"}, "CCRF-CEM": {"system": "CCRF-CEM", "assay": "Antiproliferative activity against Homo sapiens (human) CCRF-CEM cells after 72 hr", "details": "read-out: ID50 (the source's name)", "outline": "as §2"}},
  "data": [
    {"smiles": "ClCC#CCSc1cnc2ccccc2c1Cl", "values": [
      {"measurement": "IC50", "setting": "B16", "result": 4, "unit": "µg/mL"},
      {"measurement": "IC50", "setting": "P388", "result": 13.4, "unit": "µg/mL"},
      {"measurement": "IC50", "setting": "[1]", "result": 3.3, "unit": "µg/mL"},
      {"measurement": "IC50", "setting": "T47D", "result": 3.2, "unit": "µg/mL"},
      {"measurement": "IC50", "setting": "CCRF-CEM", "result": 3.7, "unit": "µg/mL"}
    ]},
    {"smiles": "CSc1cnc2ccccc2c1SCC#CCCl", "values": [
      {"measurement": "IC50", "setting": "B16", "result": 16.9, "unit": "µg/mL"},
      {"measurement": "IC50", "setting": "P388", "result": 2.7, "unit": "µg/mL"},
      {"measurement": "IC50", "setting": "[1]", "result": 3.7, "unit": "µg/mL"},
      {"measurement": "IC50", "setting": "T47D", "result": 3.9, "unit": "µg/mL"},
      {"measurement": "IC50", "setting": "CCRF-CEM", "result": 2.5, "unit": "µg/mL"}
    ]},
    {"smiles": "CSc1cnc2ccccc2c1[Se]CC#CCCl", "values": [
      {"measurement": "IC50", "setting": "B16", "result": 3.5, "unit": "µg/mL"},
      {"measurement": "IC50", "setting": "P388", "result": 0.4, "unit": "µg/mL"},
      {"measurement": "IC50", "setting": "[1]", "result": 3.2, "unit": "µg/mL"},
      {"measurement": "IC50", "setting": "T47D", "result": 0.7, "unit": "µg/mL"},
      {"measurement": "IC50", "setting": "CCRF-CEM", "result": 1.7, "unit": "µg/mL"}
    ]},
    {"smiles": "C#CCSc1cnc2ccccc2c1SCC#CCCl", "values": [
      {"measurement": "IC50", "setting": "B16", "result": 52.8, "unit": "µg/mL"},
      {"measurement": "IC50", "setting": "P388", "result": 3, "unit": "µg/mL"},
      {"measurement": "IC50", "setting": "[1]", "result": 12.9, "unit": "µg/mL"},
      {"measurement": "IC50", "setting": "T47D", "result": 5.8, "unit": "µg/mL"},
      {"measurement": "IC50", "setting": "CCRF-CEM", "result": 2.9, "unit": "µg/mL"}
    ]},
    {"smiles": "C#CCSc1cnc2ccccc2c1[Se]CC#CCCl", "values": [
      {"measurement": "IC50", "setting": "B16", "result": 7.1, "unit": "µg/mL"},
      {"measurement": "IC50", "setting": "P388", "result": 0.8, "unit": "µg/mL"},
      {"measurement": "IC50", "setting": "[1]", "result": 3.2, "unit": "µg/mL"},
      {"measurement": "IC50", "setting": "T47D", "result": 0.4, "unit": "µg/mL"},
      {"measurement": "IC50", "setting": "CCRF-CEM", "result": 1.8, "unit": "µg/mL"}
    ]},
    {"smiles": "OCC#CCSc1cnc2ccccc2c1SCC#CCCl", "values": [
      {"measurement": "IC50", "setting": "B16", "result": 43.4, "unit": "µg/mL"},
      {"measurement": "IC50", "setting": "P388", "result": 5.1, "unit": "µg/mL"},
      {"measurement": "IC50", "setting": "[1]", "result": 19.8, "unit": "µg/mL"},
      {"measurement": "IC50", "setting": "T47D", "result": 5.3, "unit": "µg/mL"},
      {"measurement": "IC50", "setting": "CCRF-CEM", "result": 3.3, "unit": "µg/mL"}
    ]},
    {"smiles": "OCC#CCSc1cnc2ccccc2c1[Se]CC#CCCl", "values": [
      {"measurement": "IC50", "setting": "B16", "result": 3.8, "unit": "µg/mL"},
      {"measurement": "IC50", "setting": "P388", "result": 2, "unit": "µg/mL"},
      {"measurement": "IC50", "setting": "[1]", "result": 3.3, "unit": "µg/mL"},
      {"measurement": "IC50", "setting": "T47D", "result": 1.7, "unit": "µg/mL"},
      {"measurement": "IC50", "setting": "CCRF-CEM", "result": 2.6, "unit": "µg/mL"}
    ]},
    {"smiles": "O=C(O)c1ccccc1C(=O)OCC#CCSc1cnc2ccccc2c1Cl", "values": [
      {"measurement": "IC50", "setting": "B16", "result": 53.8, "unit": "µg/mL"}
    ]},
    {"smiles": "O=C(/C=C/c1ccccc1)OCC#CCSc1cnc2ccccc2c1Cl", "values": [
      {"measurement": "IC50", "setting": "B16", "result": 11.4, "unit": "µg/mL"},
      {"measurement": "IC50", "setting": "P388", "result": 32.8, "unit": "µg/mL"},
      {"measurement": "IC50", "setting": "[1]", "result": 48.8, "unit": "µg/mL"},
      {"measurement": "IC50", "setting": "T47D", "result": 22.8, "unit": "µg/mL"},
      {"measurement": "IC50", "setting": "CCRF-CEM", "result": 15.4, "unit": "µg/mL"}
    ]},
    {"smiles": "CSc1cnc2ccccc2c1SCC#CCOC(=O)c1ccccc1C(=O)O", "values": [
      {"measurement": "IC50", "setting": "B16", "result": 18.1, "unit": "µg/mL"},
      {"measurement": "IC50", "setting": "P388", "result": 35, "unit": "µg/mL"},
      {"measurement": "IC50", "setting": "[1]", "result": 28.1, "unit": "µg/mL"},
      {"measurement": "IC50", "setting": "T47D", "result": 36.1, "unit": "µg/mL"},
      {"measurement": "IC50", "setting": "CCRF-CEM", "result": 14.5, "unit": "µg/mL"}
    ]},
    {"smiles": "CSc1cnc2ccccc2c1[Se]CC#CCOC(=O)c1ccccc1C(=O)O", "values": [
      {"measurement": "IC50", "setting": "B16", "result": 3.1, "unit": "µg/mL"},
      {"measurement": "IC50", "setting": "P388", "result": 19.1, "unit": "µg/mL"},
      {"measurement": "IC50", "setting": "[1]", "result": 3.7, "unit": "µg/mL"},
      {"measurement": "IC50", "setting": "T47D", "result": 3.2, "unit": "µg/mL"},
      {"measurement": "IC50", "setting": "CCRF-CEM", "result": 4, "unit": "µg/mL"}
    ]},
    {"smiles": "CSc1cnc2ccccc2c1SCC#CCOC(=O)c1ccccc1", "values": [
      {"measurement": "IC50", "setting": "B16", "result": 17.8, "unit": "µg/mL"},
      {"measurement": "IC50", "setting": "CCRF-CEM", "result": 22.2, "unit": "µg/mL"}
    ]},
    {"smiles": "CSc1cnc2ccccc2c1[Se]CC#CCOC(=O)c1ccccc1", "values": [
      {"measurement": "IC50", "setting": "B16", "result": 2.1, "unit": "µg/mL"},
      {"measurement": "IC50", "setting": "P388", "result": 3.5, "unit": "µg/mL"},
      {"measurement": "IC50", "setting": "[1]", "result": 3.6, "unit": "µg/mL"},
      {"measurement": "IC50", "setting": "T47D", "result": 2.2, "unit": "µg/mL"},
      {"measurement": "IC50", "setting": "CCRF-CEM", "result": 1.9, "unit": "µg/mL"}
    ]},
    {"smiles": "CCOC(=O)OCC#CCSc1c(SC)cnc2ccccc12", "values": [
      {"measurement": "IC50", "setting": "B16", "result": 5.5, "unit": "µg/mL"},
      {"measurement": "IC50", "setting": "P388", "result": 34.7, "unit": "µg/mL"},
      {"measurement": "IC50", "setting": "[1]", "result": 33.1, "unit": "µg/mL"},
      {"measurement": "IC50", "setting": "T47D", "result": 34.2, "unit": "µg/mL"},
      {"measurement": "IC50", "setting": "CCRF-CEM", "result": 13.2, "unit": "µg/mL"}
    ]},
    {"smiles": "CSc1cnc2ccccc2c1SCC#CCOC(=O)/C=C/c1ccccc1", "values": [
      {"measurement": "IC50", "setting": "B16", "result": 9.4, "unit": "µg/mL"},
      {"measurement": "IC50", "setting": "[1]", "result": 66.6, "unit": "µg/mL"},
      {"measurement": "IC50", "setting": "T47D", "result": 71.9, "unit": "µg/mL"},
      {"measurement": "IC50", "setting": "CCRF-CEM", "result": 18.1, "unit": "µg/mL"}
    ]},
    {"smiles": "CSc1cnc2ccccc2c1[Se]CC#CCOC(=O)/C=C/c1ccccc1", "values": [
      {"measurement": "IC50", "setting": "B16", "result": 3.1, "unit": "µg/mL"},
      {"measurement": "IC50", "setting": "P388", "result": 43.9, "unit": "µg/mL"},
      {"measurement": "IC50", "setting": "[1]", "result": 4.7, "unit": "µg/mL"},
      {"measurement": "IC50", "setting": "T47D", "result": 4.3, "unit": "µg/mL"},
      {"measurement": "IC50", "setting": "CCRF-CEM", "result": 17.8, "unit": "µg/mL"}
    ]},
    {"smiles": "C#CCSc1cnc2ccccc2c1SCC#CCOC(=O)/C=C/c1ccccc1", "values": [
      {"measurement": "IC50", "setting": "B16", "result": 14.7, "unit": "µg/mL"},
      {"measurement": "IC50", "setting": "CCRF-CEM", "result": 50.9, "unit": "µg/mL"}
    ]}
  ]
}
